Data on 30 compounds can be found in PubChem BioAssay.

The source made the active and inactive calls.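 How the source made its calls, unless noted: active means mean duplicate potentiation above the buffer control mean plus 5 SD of buffer wells; inactive means the rest.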

Test [1] is described as follows: nonspecific flux increase, KCNQ1-free cells – parental CHO cells, counter-screen for KCNQ1 potentiator project (AID 493006;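 active means duplicate-averaged activation above buffer control mean plus 5 SD of those controls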). The settings on record: parental CHO-K1 cells, FluxOR thallium flux, at 10 µM; stronger effect = higher value. In outline:
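Test system: parental CHO-K1 cells, FluxOR dye-loaded / Probe or stimulus: potassium plus thallium depolarizing stimulus, 5x stock 12.5 mM K2SO4, Tl2SO4 / Timing: overnight 37 °C plating, 90 min dye, 20 min dark compound / Measured by: kinetic thallium-flux fluorescence / Read-out: max-minus-min fluorescence over baseline, percent of buffer-to-R-L3 span / Benchmarks: buffer and R-L3 controls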
(A counterscreen serves to expose hits that act by an unwanted route or on another target.)

For test [2], the target named is Potassium voltage-gated channel subfamily KQT member 1 (Homo sapiens) (UniProt P51787). Briefly: enhancement of KCNQ1 channel thallium flux – FluxOR thallium flux, CHO cells, duplicates, confirmation (AID 493007;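 active means potentiation averaged over duplicate wells exceeding buffer-only control mean by more than 3 SD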;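 on outcome: cells depolarized by a potassium plus thallium sulfate stimulus after compound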;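 on potentiation: 0% = buffer-only wells and 100% = R-L3 activator control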). To be noted: KCNQ1 cell line, FluxOR thallium flux fluorescence, at 10 µM; stronger effect = higher value, % of reference activator effect, buffer zero. In outline:
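Assay system: CHO cells carrying KCNQ1 | Controls: Buffer and R-L3 controls | Schedule: FluxOR dye loading 90 min, compound exposure 20 min, room temperature | Read-out: Baseline-normalized fluorescence change, percent of buffer-to-R-L3 range | Replicates: Each compound tested in duplicate | Technique: Kinetic thallium influx fluorescence with FluxOR dye, 10 s baseline, 110 s post-stimulus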

Test [3] deals with Potassium voltage-gated channel subfamily KQT member 2 (Rattus norvegicus) (UniProt O88943). Briefly: KCNQ2 thallium flux enhancement – KCNQ2-CHO-K1 cells, selectivity assay for KCNQ1 potentiator project (AID 493009).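 Further: assay conditions were tuned for KCNQ1 rather than KCNQ2 modulators; signal is max minus min fluorescence divided by baseline after thallium stimulus.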 The settings on record: FluxOR thallium flux fluorescence, at 10 µM; stronger effect = higher value, scaled: buffer 0, activator control 100.
Sequence of Potassium voltage-gated channel subfamily KQT member 2 (Rattus norvegicus) (O88943 whole entry, looked up): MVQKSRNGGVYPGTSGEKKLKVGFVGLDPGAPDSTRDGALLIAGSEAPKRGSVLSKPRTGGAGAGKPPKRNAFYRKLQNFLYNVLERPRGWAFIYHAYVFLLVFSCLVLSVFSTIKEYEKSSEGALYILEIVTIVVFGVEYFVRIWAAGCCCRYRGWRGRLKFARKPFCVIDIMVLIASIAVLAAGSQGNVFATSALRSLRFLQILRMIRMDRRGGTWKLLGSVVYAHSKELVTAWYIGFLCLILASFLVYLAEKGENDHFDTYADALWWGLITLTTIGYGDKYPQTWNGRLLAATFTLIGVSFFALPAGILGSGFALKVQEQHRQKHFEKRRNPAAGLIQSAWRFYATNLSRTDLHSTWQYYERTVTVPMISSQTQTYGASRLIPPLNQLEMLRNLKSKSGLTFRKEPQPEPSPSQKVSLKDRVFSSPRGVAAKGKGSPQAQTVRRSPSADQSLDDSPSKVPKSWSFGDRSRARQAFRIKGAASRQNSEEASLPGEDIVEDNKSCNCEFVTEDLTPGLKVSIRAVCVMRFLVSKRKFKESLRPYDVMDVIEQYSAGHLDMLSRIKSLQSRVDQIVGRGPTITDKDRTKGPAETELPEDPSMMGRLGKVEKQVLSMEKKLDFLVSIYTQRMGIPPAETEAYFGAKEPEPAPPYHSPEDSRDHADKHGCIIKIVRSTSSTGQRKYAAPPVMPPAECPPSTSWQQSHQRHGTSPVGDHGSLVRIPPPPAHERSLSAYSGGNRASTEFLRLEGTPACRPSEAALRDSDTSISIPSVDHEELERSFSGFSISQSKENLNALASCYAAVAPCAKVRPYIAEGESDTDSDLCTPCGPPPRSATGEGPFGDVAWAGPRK
In test [4] the target is Potassium voltage-gated channel subfamily KQT member 1 (Homo sapiens) (UniProt P51787). Briefly: KCNQ1 activators by electrophysiology – IonWorks patch clamp, KCNQ1-CHO cells, orthogonal assay for KCNQ1 potentiator project, confirmation (AID 493184;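 active means current rise at least 3 SD above the untreated control mean in each of two repeat wells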). The settings on record: automated patch clamp current, at 10 µM; stronger effect = higher value. The essentials: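 Material: KCNQ1-expressing CHO cells; doses: 10 µM final, single point; probe or stimulus: voltage step from -90 mV holding to +40 mV, 2,000 ms; signal: automated voltage clamp, amphotericin B perforated patch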
Sequence of Potassium voltage-gated channel subfamily KQT member 1 (Homo sapiens) (P51787 whole entry, looked up): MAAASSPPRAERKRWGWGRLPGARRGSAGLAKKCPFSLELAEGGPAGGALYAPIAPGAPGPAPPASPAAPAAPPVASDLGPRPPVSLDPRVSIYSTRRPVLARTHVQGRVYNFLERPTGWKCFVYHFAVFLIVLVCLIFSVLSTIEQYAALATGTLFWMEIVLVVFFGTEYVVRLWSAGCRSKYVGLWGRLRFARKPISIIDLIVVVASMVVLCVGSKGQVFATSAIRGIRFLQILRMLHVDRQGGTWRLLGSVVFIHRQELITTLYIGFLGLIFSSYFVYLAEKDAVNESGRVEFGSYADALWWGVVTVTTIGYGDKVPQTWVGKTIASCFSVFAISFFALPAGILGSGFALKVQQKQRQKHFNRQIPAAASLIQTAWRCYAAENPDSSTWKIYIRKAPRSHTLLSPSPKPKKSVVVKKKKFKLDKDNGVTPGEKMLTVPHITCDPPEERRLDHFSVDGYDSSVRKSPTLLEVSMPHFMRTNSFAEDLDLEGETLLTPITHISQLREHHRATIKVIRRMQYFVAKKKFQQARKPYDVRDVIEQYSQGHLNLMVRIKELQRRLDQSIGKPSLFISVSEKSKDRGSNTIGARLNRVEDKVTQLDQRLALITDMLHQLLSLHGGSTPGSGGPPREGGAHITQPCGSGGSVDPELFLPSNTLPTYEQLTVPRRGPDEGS

Regarding `O=C(Nc1nnc(-c2ccc(F)cc2)o1)c1cc(Cl)sc1Cl`, the activation in test [1] was 330% (active). For the same compound, the results for the potentiation in test [2] and in test [3] were 118% (active) and 284% (active), respectively. Also, the outcome in test [4] was inactive.

On to `CCCn1c(=S)[nH]c2ccccc2c1=O`, for which, in test [1], the activation is 153% (active). The potentiation is 18.5% (active) in test [2] and 168% (active) in test [3]. Besides, the outcome in test [4] was inactive.

As for `CC1(c2ccccc2)CC(C)(C)N2C(=O)/C(=C3\SC(=S)NC3=O)c3cccc1c32` (stereo not given), in test [1], the activation was 684% (active). The potentiation in test [2] is 292% (active); in test [3] it was 520% (active). In test [4], the outcome was inactive.

`CCc1ccccc1NC(=O)C1CCN(C(=O)N2CCOc3ccccc32)CC1`: the outcome in test [1], in test [2], in test [3] and in test [4] was inactive.

For `Cc1c(N=Cc2cc(Br)cc(Br)c2O)cccc1C(=O)O`, the outcome in test [1], in test [3] and in test [4] was inactive. Moreover, the potentiation in test [2] was 42% (active).

For `COc1ccccc1C(=O)Nc1ccnn1C1CCN(CCCC2CCCC2)CC1`, the result in test [1], in test [2], in test [3] and in test [4] was inactive.

For the compound `N=c1sccn1CC(=O)N1N=C(c2ccc(Cl)cc2)CC1c1ccco1` (stereo not given), the result in test [1], in test [2], in test [3] and in test [4] was inactive.

For `Cc1cccc2sc(N(CCCN(C)C)C(=O)CCS(=O)(=O)c3ccccc3)nc12`, the result in test [1], in test [2], in test [3] and in test [4] was inactive.

Take `Cc1cc(C)c(S(=O)(=O)Nc2cccc3nsnc23)c(C)c1`: the outcome in test [1], in test [2], in test [3] and in test [4] was inactive.

Turning to `CCCCCCCCCCC[N+](C)(C)CC/C=C1/c2ccccc2Sc2ccc(Cl)cc21`, the activation in test [1] was 184% (active). In addition, the potentiation in test [2] is 64% (active). Further, the result in test [3] and in test [4] was inactive.

Regarding `N#CC(c1ccc(Cl)cc1)c1ccc2c(C(F)(F)F)cc(C(F)(F)F)nc2n1` (stereo not given), the activation in test [1] was 296% (active). Further, the potentiation was 145% (active) in test [2] and 407% (active) in test [3]. For the same compound, the outcome in test [4] was inactive.

Take `COc1cc2c(cc1OC)CN(C(=O)CNC(=O)c1ccc(OC(F)F)cc1)CC2`: the result in test [1], in test [2], in test [3] and in test [4] was inactive.

Regarding `Cc1cccn2c(=O)nc(SCC(=O)N3N=C(c4cccs4)CC3c3ccc(F)cc3)nc12` (stereo not given), the result in test [1], in test [2], in test [3] and in test [4] was inactive.

With `CCOC(=O)c1c(NC(=S)NCc2ccccc2)sc2c1CCN(C(=O)OCC)C2`, the result in test [1], in test [2], in test [3] and in test [4] was inactive.

In the case of `CCCn1c(=S)[nH]c2sc3c(c2c1=O)CCCC3`, the activation in test [1] was 418% (active). Moreover, the values for the potentiation in test [2] and in test [3] were 158% (active) and 434% (active), respectively. Moreover, the outcome in test [4] was inactive.

With `NC(=S)Nc1nc2ccccc2s1`, in test [1], the activation was 165% (active). Further, the potentiation in test [2] is 54.5% (active); in test [3], 186% (active). In addition, the outcome in test [4] was inactive.

Consider `Cc1ccc(C)c(N2CCN(C(=O)CCS(=O)(=O)c3ccc4c(c3)NC(=O)CO4)CC2)c1`, for which the outcome in test [1], in test [2], in test [3] and in test [4] was inactive.

With `CCCCN1C=CC(=C2C(=O)c3ccccc3C2=O)C=C1`, the result in test [1], in test [2], in test [3] and in test [4] was inactive.

`O=C(CN1CCOCC1)N1CCN(c2nnc(-c3ccccc3)c3ccccc23)CC1`: the result in test [1], in test [2], in test [3] and in test [4] was inactive.

For the compound `O=C(Nc1ccc2[nH]c(=S)sc2c1)c1ccccc1`, the outcome in test [1] and in test [4] was inactive. Moreover, the potentiation is 52% (active) in test [2] and 154% (active) in test [3].

In the case of `COc1ccc(/C=N/N=C2/NC(=O)C(c3ccccc3)S2)c(OC)c1` (stereo not given), the result in test [1], in test [2], in test [3] and in test [4] was inactive.

Turning to `C=CCN(CC=C)C(=S)NC(=O)Cc1cccc2ccccc12`, in test [1], the activation is 210% (active). For the same compound, the potentiation in test [2] was 68.5% (active); in test [3], 245% (active). The outcome in test [4] was inactive.

Consider `CCCCCn1c(=O)c(F)cn(Cc2ccc(OC)c([N+](=O)[O-])c2)c1=O`, for which the outcome in test [1], in test [2], in test [3] and in test [4] was inactive.

In the case of `CC(/C=N/n1c(-c2ccc(C)cc2)n[nH]c1=S)=C\c1ccco1`, the outcome in test [1], in test [2], in test [3] and in test [4] was inactive.

With `CCc1ccc(CNC(=O)CCn2nc(C)c3c(C)n(-c4ccccc4)nc3c2=O)cc1`, the result in test [1], in test [2], in test [3] and in test [4] was inactive.

In the case of `N#Cc1ccc(-c2nc3ccc(Br)cc3c(=O)n2O)cc1`, the activation in test [1] is 300% (active). Also, the potentiation in test [2] was 120% (active); in test [3] it was 354% (active). Moreover, in test [4], the outcome was inactive.

As to `O=c1c(-c2ccc(Cl)cc2)[n+]([O-])c2ccccc2n1O`, the activation in test [1] is 190% (active). Moreover, the outcome in test [2] and in test [4] was inactive. Moreover, the potentiation in test [3] was 184% (active).

Take `Cc1ccc(-c2csc(NC(=S)NC(=O)c3ccco3)n2)cc1`: the activation in test [1] was 180% (active). For the same compound, the potentiation in test [2] was 71% (active); in test [3], 164% (active). The result in test [4] was inactive.

Turning to `O=c1sc(N2CCN(c3ccccc3F)CC2)nc2ccsc12`, the outcome in test [1], in test [2], in test [3] and in test [4] was inactive.

As for `CCOC(=O)c1ccc(Oc2nc(NC(C)(C)C)nc(N(C)C)n2)cc1`, the result in test [1], in test [2], in test [3] and in test [4] was inactive.
